Measured values published in ChEMBL document CHEMBL1944580, “Synthesis of novel sulfonamide-1,2,4-triazoles, 1,3,4-thiadiazoles and 1,3,4-oxadiazoles, as potential antibacterial and antifungal agents. Biological evaluation and conformational analysis studies” (2012).
≈ marks a conversion by molar mass, not a printed value.

How the values were obtained:
[1] = test system: Pseudomonas aeruginosa; test: Antibacterial activity against Pseudomonas aeruginosa ATCC 27853 treated for 24 hrs followed by sub-cultivated for 72 hrs by micro dilution method; assay type: functional
Method in brief: (§1)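 2 µl from each well was serially subcultured into 100 µl fresh broth per well and incubated a further 72 h. MBC is the lowest concentration with no visible growth, taken as 99.5% killing of the original inoculum. Streptomycin and ampicillin were the positive controls.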

[2] = test system: Penicillium ochrochloron; test: Antifungal activity against Penicillium ochrochloron ATCC 9112 after 72 hrs by serial dilution method; assay type: functional; conditions: ATCC 9112, 72 h
Method in brief: (§2)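 Modified microdilution MIC. Spores were washed from malt agar cultures with sterile 0.85% saline containing 0.1% Tween 80 and adjusted to about 1.0 × 10^5 per 100 µl well in malt broth. Compounds were dissolved in DMSO (1 mg/ml). Plates incubated 72 h at 28 °C. MIC is the lowest concentration with no visible growth under a binocular microscope. Bifonazole and ketoconazole were the references.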

[3] = test system: Aspergillus fumigatus; test: Antifungal activity against Aspergillus fumigatus human isolate treated for 72 hrs followed by sub-cultivated for 5 days by serial dilution method; assay type: functional
Method in brief: (§3)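 MFC obtained after the 72 h, 28 °C malt-broth microdilution (spore inoculum about 1.0 × 10^5 per well, compounds from 1 mg/ml DMSO). 2 µl was serially subcultured into 100 µl broth per well and incubated a further 5 days at 28 °C. MFC is the lowest concentration with no visible growth, taken as 99.5% killing of the original inoculum.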

[4] = test system: Talaromyces funiculosus; test: Antifungal activity against Penicillium funiculosum ATCC 36839 treated for 72 hrs followed by sub-cultivated for 5 days by serial dilution method; assay type: functional; method in brief: as §3
[5] = test system: Aspergillus flavus; test: Antifungal activity against Aspergillus flavus ATCC 9643 treated for 72 hrs followed by sub-cultivated for 5 days by serial dilution method; assay type: functional; method in brief: as §3
[6] = test system: Aspergillus flavus; test: Antifungal activity against Aspergillus flavus ATCC 9643 after 72 hrs by serial dilution method; assay type: functional; conditions: ATCC 9643, 72 h; method in brief: as §2
[7] = test system: Micrococcus flavus; test: Antibacterial activity against Micrococcus flavus ATCC 10240 treated for 24 hrs followed by sub-cultivated for 72 hrs by micro dilution method; assay type: functional; method in brief: as §1
[8] = test system: Penicillium ochrochloron; test: Antifungal activity against Penicillium ochrochloron ATCC 9112 treated for 72 hrs followed by sub-cultivated for 5 days by serial dilution method; assay type: functional; method in brief: as §3
[9] = test system: Escherichia coli; test: Antibacterial activity against Escherichia coli ATCC 35210 after 24 hrs by micro dilution method; assay type: functional; conditions: ATCC 35210, 24 h
Method in brief: (§4)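 Microdilution MIC in 96-well plates. Bacterial suspensions adjusted in sterile saline to 1.0 × 10^5 CFU/ml, giving 1.0 × 10^4 cfu per well in LB broth. Compounds tested at up to 1 mg/ml. Plates incubated 24 h. MIC taken as the lowest concentration with no visible growth under a binocular microscope. OD at 655 nm was also read against a blank and the positive control. Streptomycin and ampicillin were the positive controls.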

[10] = test system: Listeria monocytogenes; test: Antibacterial activity against Listeria monocytogenes NCTC 7973 treated for 24 hrs followed by sub-cultivated for 72 hrs by micro dilution method; assay type: functional; method in brief: as §1
[11] = test system: Salmonella typhimurium; test: Antibacterial activity against Salmonella Typhimurium ATCC 13311 treated for 24 hrs followed by sub-cultivated for 72 hrs by micro dilution method; assay type: functional, Salmonella enterica subsp. enterica serovar Typhimurium; conditions: Salmonella enterica; method in brief: as §1
[12] = test system: Aspergillus fumigatus; test: Antifungal activity against Aspergillus fumigatus human isolate after 72 hrs by serial dilution method; assay type: functional; method in brief: as §2
[13] = test system: Aspergillus versicolor; test: Antifungal activity against Aspergillus versicolor ATCC 11730 after 72 hrs by serial dilution method; assay type: functional; conditions: ATCC 11730, 72 h; method in brief: as §2
[14] = test system: Aspergillus niger; test: Antifungal activity against Aspergillus niger ATCC 6275 treated for 72 hrs followed by sub-cultivated for 5 days by serial dilution method; assay type: functional; method in brief: as §3
[15] = test system: Enterobacter cloacae; test: Antibacterial activity against Enterobacter cloacae human isolate treated for 24 hrs followed by sub-cultivated for 72 hrs by micro dilution method; assay type: functional; method in brief: as §1
[16] = test system: Aspergillus niger; test: Antifungal activity against Aspergillus niger ATCC 6275 after 72 hrs by serial dilution method; assay type: functional; conditions: ATCC 6275, 72 h; method in brief: as §2
[17] = test system: Escherichia coli; test: Antibacterial activity against Escherichia coli ATCC 35210 treated for 24 hrs followed by sub-cultivated for 72 hrs by micro dilution method; assay type: functional; method in brief: as §1
[18] = test system: Bacillus cereus; test: Antibacterial activity against Bacillus cereus clinical isolate after 24 hrs by micro dilution method; assay type: functional; method in brief: as §4
[19] = test system: Listeria monocytogenes; test: Antibacterial activity against Listeria monocytogenes NCTC 7973 after 24 hrs by micro dilution method; assay type: functional; conditions: NCTC 7973, 24 h; method in brief: as §4
[20] = test system: Trichoderma viride; test: Antifungal activity against Trichoderma viride IAM 5061 after 72 hrs by serial dilution method; assay type: functional; conditions: IAM 5061, 72 h; method in brief: as §2
[21] = test system: Bacillus cereus; test: Antibacterial activity against Bacillus cereus clinical isolate treated for 24 hrs followed by sub-cultivated for 72 hrs by micro dilution method; assay type: functional; method in brief: as §1
[22] = test system: Micrococcus flavus; test: Antibacterial activity against Micrococcus flavus ATCC 10240 after 24 hrs by micro dilution method; assay type: functional; conditions: ATCC 10240, 24 h; method in brief: as §4
[23] = test system: Enterobacter cloacae; test: Antibacterial activity against Enterobacter cloacae human isolate after 24 hrs by micro dilution method; assay type: functional; method in brief: as §4
[24] = test system: Pseudomonas aeruginosa; test: Antibacterial activity against Pseudomonas aeruginosa ATCC 27853 after 24 hrs by micro dilution method; assay type: functional; conditions: ATCC 27853, 24 h; method in brief: as §4
[25] = test system: Fulvia fulva; test: Antifungal activity against Fulvia fulva treated for 72 hrs followed by sub-cultivated for 5 days by serial dilution method; assay type: functional; method in brief: as §3
[26] = test system: Aspergillus versicolor; test: Antifungal activity against Aspergillus versicolor ATCC 11730 treated for 72 hrs followed by sub-cultivated for 5 days by serial dilution method; assay type: functional; method in brief: as §3
[27] = test system: Staphylococcus aureus; test: Antibacterial activity against Staphylococcus aureus ATCC 6538 after 24 hrs by micro dilution method; assay type: functional; conditions: ATCC 6538, 24 h; method in brief: as §4
[28] = test system: Fulvia fulva; test: Antifungal activity against Fulvia fulva after 72 hrs by serial dilution method; assay type: functional; method in brief: as §2
[29] = test system: Staphylococcus aureus; test: Antibacterial activity against Staphylococcus aureus ATCC 6538 treated for 24 hrs followed by sub-cultivated for 72 hrs by micro dilution method; assay type: functional; method in brief: as §1
[30] = test system: Trichoderma viride; test: Antifungal activity against Trichoderma viride IAM 5061 treated for 72 hrs followed by sub-cultivated for 5 days by serial dilution method; assay type: functional; method in brief: as §3
[31] = test system: Talaromyces funiculosus; test: Antifungal activity against Penicillium funiculosum ATCC 36839 after 72 hrs by serial dilution method; assay type: functional; conditions: ATCC 36839, 72 h; method in brief: as §2
[32] = test system: Salmonella typhimurium; test: Antibacterial activity against Salmonella Typhimurium ATCC 13311 after 24 hrs by micro dilution method; assay type: functional, Salmonella enterica subsp. enterica serovar Typhimurium; conditions: Salmonella enterica, ATCC 13311, 24 h; method in brief: as §4

COc1cc(Cc2n[nH]c(=S)n2C(C)(C)C)c(S(=O)(=O)N(C)C)cc1OC
MBC [1]: 420 µM (≈ 174 µg/mL)
MIC [2]: 120 µM (≈ 49.7 µg/mL)
MFC [3]: 120 µM (≈ 49.7 µg/mL)
MFC [4]: 240 µM (≈ 99.5 µg/mL)
MFC [5]: 360 µM (≈ 149 µg/mL)
MIC [6]: 240 µM (≈ 99.5 µg/mL)
MBC [7]: 420 µM (≈ 174 µg/mL)
MFC [8]: 360 µM (≈ 149 µg/mL)
MIC [9]: 240 µM (≈ 99.5 µg/mL)
MBC [10]: 420 µM (≈ 174 µg/mL)
MBC [11]: 420 µM (≈ 174 µg/mL)
MIC [12]: 20 µM (≈ 8.29 µg/mL)
MIC [13]: 240 µM (≈ 99.5 µg/mL)
MFC [14]: 360 µM (≈ 149 µg/mL)
MBC [15]: 420 µM (≈ 174 µg/mL)
MIC [16]: 240 µM (≈ 99.5 µg/mL)
MBC [17]: 420 µM (≈ 174 µg/mL)
MIC [18]: 240 µM (≈ 99.5 µg/mL)
MIC [19]: 240 µM (≈ 99.5 µg/mL)
MIC [20]: 240 µM (≈ 99.5 µg/mL)
MBC [21]: 480 µM (≈ 199 µg/mL)
MIC [22]: 240 µM (≈ 99.5 µg/mL)
MIC [23]: 240 µM (≈ 99.5 µg/mL)
MIC [24]: 240 µM (≈ 99.5 µg/mL)
MFC [25]: 240 µM (≈ 99.5 µg/mL)
MFC [26]: 360 µM (≈ 149 µg/mL)
MIC [27]: 240 µM (≈ 99.5 µg/mL)
MIC [28]: 240 µM (≈ 99.5 µg/mL)
MBC [29]: 420 µM (≈ 174 µg/mL)
MFC [30]: 240 µM (≈ 99.5 µg/mL)
MIC [31]: 120 µM (≈ 49.7 µg/mL)
MIC [32]: 240 µM (≈ 99.5 µg/mL)

CCn1c(Cc2cc(OC)c(OC)cc2S(=O)(=O)N(C)C)n[nH]c1=O
MBC [1]: 540 µM (≈ 200 µg/mL)
MIC [2]: 140 µM (≈ 51.9 µg/mL)
MFC [3]: 270 µM (≈ 100 µg/mL)
MFC [4]: 270 µM (≈ 100 µg/mL)
MFC [5]: 450 µM (≈ 167 µg/mL)
MIC [6]: 270 µM (≈ 100 µg/mL)
MBC [7]: 400 µM (≈ 148 µg/mL)
MFC [8]: 270 µM (≈ 100 µg/mL)
MIC [9]: 270 µM (≈ 100 µg/mL)
MBC [10]: 540 µM (≈ 200 µg/mL)
MBC [11]: 540 µM (≈ 200 µg/mL)
MIC [12]: 140 µM (≈ 51.9 µg/mL)
MIC [13]: 140 µM (≈ 51.9 µg/mL)
MFC [14]: 450 µM (≈ 167 µg/mL)
MBC [15]: 540 µM (≈ 200 µg/mL)
MIC [16]: 270 µM (≈ 100 µg/mL)
MBC [17]: 270 µM (≈ 100 µg/mL)
MIC [18]: 270 µM (≈ 100 µg/mL)
MIC [19]: 400 µM (≈ 148 µg/mL)
MIC [20]: 140 µM (≈ 51.9 µg/mL)
MBC [21]: 810 µM (≈ 300 µg/mL)
MIC [22]: 400 µM (≈ 148 µg/mL)
MIC [23]: 540 µM (≈ 200 µg/mL)
MIC [24]: 400 µM (≈ 148 µg/mL)
MFC [25]: 270 µM (≈ 100 µg/mL)
MFC [26]: 450 µM (≈ 167 µg/mL)
MIC [27]: 270 µM (≈ 100 µg/mL)
MIC [28]: 270 µM (≈ 100 µg/mL)
MBC [29]: 540 µM (≈ 200 µg/mL)
MFC [30]: 270 µM (≈ 100 µg/mL)
MIC [31]: 140 µM (≈ 51.9 µg/mL)
MIC [32]: 400 µM (≈ 148 µg/mL)
